# Compound activity as filed in PubChem.
# Rows were chosen to be rich in hits. Some 3.7% of all compounds tested hit in one or more screens of this group.
# FGF22 binding – binders of human FGF22 protein, primary screen, FGF22 synaptogenesis inhibitor project, biophysical, thermal shift, single point; Fibroblast growth factor 22 (Homo sapiens), Q9HCT0; recombinant FGF22 thermal shift, SYPRO orange fluorescence; percent of sucrose octasulfate shift, DMSO zero; activity (Tm shift, normalised), % at 9.99 µM; 340,000 compounds, 1.5% hits; AID 651658, 2012;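 active = mean Tm shift, scaled 0 neutral to 100 positive control, at about 1.3% or above, every replicate too, limit read from the data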
# ERAP1 inh – human ERAP1 aminopeptidase inhibitors, primary screen, biochemical, single point, plate reader; Endoplasmic reticulum aminopeptidase 1 (Homo sapiens), Q9NZ08; recombinant ERAP1, Leu-AMC fluorescence, 60 min; inhibition, % at 10.7 µM; 340,000 compounds, 0.15% hits;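 active = mean replicate inhibition of at least 30%, or all replicates individually reaching that 30% level; inactive = mean below 30% and not every replicate reaching it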;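 note: 0% = neutral control wells and 100% = L-leucinethiol positive control wells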
# DENV2 CPE rescue – inhibitors of DENV2 cytopathic effect, primary screen, cell-based, plate reader, single concentration. AID 651640, 2012. 350,000 compounds, 1.7% hits. DENV2-infected cells, cytopathic effect rescue. CPE inhibition, % at 9.99 µM; in the data active = CPE inhibition above about 20%, passing the limit was not always enough; tested in BHK-21 cells;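 note: 0% = median of neutral control wells and 100% = median of positive control wells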
# F508del corr – F508del CFTR correction, initial screen, CFBE line, single point; CFBE cells, YFP halide quenching; stimulated with forskolin plus potentiator P3; % fluorescence drop versus neutral controls; 350,000 compounds, 0.36% hits; AID 720511, 2013; activity (quench increase), % at 7.58 µM;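 active = mean added fluorescence quench of at least 8% versus neutral control, with both replicates also reaching 8%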;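 note: cells transiently co-express mutant CFTR-F508del with the halide-sensitive YFP; corrector assay measuring rescue of mutant channel to the surface after 24 h compound exposure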
# E-selectin induc – E-selectin induction in HUVECs, primary screen, imaging, HUVEC, immunofluorescence imaging, single point; P16581; normalized: neutral wells 0, TNF-alpha wells 100; activation, % at 7.58 µM; 260,000 compounds, 0.37% hits;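 active = mean E-selectin-positive cell signal at least 10% of the positive control, reached in at least 60% of replicates, without over 20% cell loss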
# Target sequence (P16581 whole entry, looked up): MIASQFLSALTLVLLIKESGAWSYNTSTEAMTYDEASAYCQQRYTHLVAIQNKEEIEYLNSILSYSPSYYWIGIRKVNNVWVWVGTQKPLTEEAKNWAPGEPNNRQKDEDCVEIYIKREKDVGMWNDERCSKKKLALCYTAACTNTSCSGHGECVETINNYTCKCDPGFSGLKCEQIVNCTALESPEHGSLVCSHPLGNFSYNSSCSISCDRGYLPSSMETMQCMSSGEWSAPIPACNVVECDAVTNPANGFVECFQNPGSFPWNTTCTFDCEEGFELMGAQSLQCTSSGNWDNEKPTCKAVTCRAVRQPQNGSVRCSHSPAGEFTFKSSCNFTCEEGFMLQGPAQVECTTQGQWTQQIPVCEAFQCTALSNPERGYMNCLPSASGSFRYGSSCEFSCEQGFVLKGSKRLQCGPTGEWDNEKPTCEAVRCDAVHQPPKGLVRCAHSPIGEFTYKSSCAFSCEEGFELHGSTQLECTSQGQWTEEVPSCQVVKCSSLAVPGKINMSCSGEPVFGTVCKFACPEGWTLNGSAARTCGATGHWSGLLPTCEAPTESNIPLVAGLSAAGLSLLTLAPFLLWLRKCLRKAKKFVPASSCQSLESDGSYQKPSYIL
#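 Test system – human umbilical vein endothelial cells (HUVEC), E-selectin induction · Input – 3,000 HUVEC seeded per well · Buffer or medium – EGM-2, gelatin · Compound dosing – single-point compound dose · Detection – immunofluorescence imaging · Measure – percent E-selectin-positive cells · Controls – TNF-alpha high, DMSO low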
# * hit, by the source's call; ? = inconclusive; nt = no result given.
SMILES,FGF22 binding,ERAP1 inh,DENV2 CPE rescue,F508del corr,E-selectin induc
C[n+]1ccc(-c2ccncc2)cc1,0,31*,nt,1,nt
CCC(C)c1cnc(CC(C)C)c(=O)n1O (stereo unspecified),0,-2,59*,2,nt
NP(=O)(OCCCc1ccccc1)Oc1ccccc1Cl (stereo unspecified),0,6,nt,-1,0
CCCNC(=O)N1[C@@H]2c3ccc(-c4ccccc4OC)c(=O)n3C[C@H]1[C@H](CO)[C@H]2C(=O)OC,0,0,nt,1,1
C=COCCn1c(C)c(C(C)=O)c2cc(O)ccc21,0,0,1,-2,56*
CCCCC1(CCC)C(=O)NC(=S)NC1=O,43*,-1,-8,6,1
COC(=O)[C@H]1[C@H](CO)[C@H]2Cn3c(ccc(C4=CCCCC4)c3=O)[C@@H]1N2Cc1ccccn1,0,3,1,-1,0
COC(=O)[C@H]1[C@H](CO)[C@H]2Cn3c(ccc(-c4cccc(F)c4)c3=O)[C@@H]1N2Cc1cccnc1,0,-1,1,-1,0
COC(=O)[C@@H]1[C@@H](CO)[C@@H]2Cn3c(ccc(-c4ccc(OC)cc4)c3=O)[C@H]1N2C(=O)c1ccccc1F,0,1,-7,1,0
CN(C(=O)Oc1cccc2ccccc12)C1C=CCC1 (stereo unspecified),43*,-3,65*,-2,0
c1ccc(C2(NC3=NCCO3)CCCCC2)cc1,43*,-2,4,2,0
COc1ccc(C#Cc2ccc([C@@H]3[C@H]4CN(C(=O)Cc5ccccc5)CCCCN4[C@H]3CO)cc2)cc1,-1,2,-23,2,-1
CC=Cc1ccc2n(c1=O)C[C@@H]1[C@@H](CO)[C@H](C(=O)OC)[C@H]2N1CC1CC1 (mixture of isomers),0,1,-1,0,0
CCCCCC[N+](=O)[O-],0,1,-7,2,nt
O=C(c1ccc2c(c1)ncn2-c1ccc(F)cc1F)N1CCC2(CC1)OCCO2,44*,0,17,-1,nt
C[C@@H]1CN(C2CCC(C#N)(c3ccc(F)cc3)CC2)CC[C@]1(C(=O)O)c1ccccc1 (stereo partly specified),0,-3,-4,1,0
N#CC1(c2ccccc2)CCN(C2CC(=O)N(c3ccc4c(c3)OCO4)C2=O)CC1 (stereo unspecified),44*,-2,3,-2,nt
O=C(O)[C@H]1[C@H](CO)[C@H]2Cn3c(ccc(C4=CCCCC4)c3=O)[C@@H]1N2C(=O)Cc1ccccn1,0,5,12,nt,0
COC(=O)[C@H]1[C@H](CO)[C@H]2Cn3c(ccc(-c4cccc(C(=O)N(C)C)c4)c3=O)[C@@H]1N2C(=O)NC(C)C,nt,nt,nt,-2,0
O=C(c1ccc2c(c1)N(Cc1ccc(F)cc1)CCS2)N1CCC2(CC1)OCCO2,0,-1,13,-3,nt
CCCCCCCCCCCCCCCC[N+](C)(C)C,0,42*,?,-1,-2
O=c1oc2ccccc2c(O)c1C(c1ccccn1)c1c(O)c2ccccc2oc1=O,0,7,1,0,nt
C[C@H]1CN([C@@H](C)CO)C(=O)CCCn2cc(nn2)CO[C@@H]1CN(C)C(=O)Oc1cccc2ccccc12,0,-2,0,3,2
O=C(O)[C@H]1[C@H](CO)[C@H]2Cn3c(ccc(-c4cccnc4)c3=O)[C@@H]1N2S(=O)(=O)c1ccccc1F,0,4,-10,0,1
CC=Cc1ccc2n(c1=O)C[C@@H]1[C@@H](CO)[C@H](C(=O)OC)[C@H]2N1CC1CCCC1 (mixture of isomers),nt,0,-2,-2,0
O=[N+]([O-])c1ccc(C(c2ccc([N+](=O)[O-])cc2)c2ccc([N+](=O)[O-])cc2)cc1,0,-2,-6,0,-1
COc1cc(C2(C#N)CCN(C)CC2)cc(OC)c1OC,43*,-1,-6,0,1
COC(=O)[C@@H]1[C@@H](CO)[C@@H]2Cn3c(ccc(C4=CCCCC4)c3=O)[C@H]1N2Cc1cccnc1,0,0,13,0,0
